Assay results as given in ChEMBL document CHEMBL2401735, “Synthesis and cytotoxicity of novel (thiazol-2-yl)hydrazine derivatives as promising anti-Candida agents” (Eur J Med Chem, 2013).
Values after ≈ are worked out from the molar mass of the structure shown.

What was measured:
HEp-2 [1] = test: Cytotoxicity against human Hep2 cells assessed as appearance of autophagic vacuoles near to mitochondrial proximity in cytoplasm at 5 to 100 ug/ml after 24 hrs by transmission electron microscopic analysis; assay type: cell-based; conditions: hep-2, 24 h
Summary of the method: (§1)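 Hep2 cells treated and then examined by transmission electron microscopy, with unexposed cells as controls. Samples stained with 0.1% tannic acid for 30 min and uranyl acetate (5 mg/mL) for 1 h at 25 °C, dehydrated in graded acetone, embedded in Epon-812. Ultrathin sections counterstained with uranyl acetate and lead citrate before viewing.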

Candida tropicalis = test: Anticandida activity against Candida tropicalis clinical isolate assessed as growth inhibition after 24 hrs by broth microdilution method; assay type: functional
Summary of the method: (§2)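 Clinical Candida isolates subcultured for purity and optimal growth before testing; compounds dissolved in DMSO. Broth microdilution per NCCLS in Sabouraud dextrose broth, serial dilutions, inoculum about 10³/mL, with growth control and medium-only control; 24 h incubation at 37 °C. MIC is the lowest concentration giving complete visible inhibition.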

[2] = Cytotoxicity against human Hep2 cells assessed as cell survival fraction at 0.5 ug/ml after 24 hrs by trypan blue exclusion assay (reference value: 97 to 98%); assay type: cell-based; conditions: HEp-2 cells, read-out: Survival
[3] = Cytotoxicity against human Hep2 cells assessed as cell survival fraction at 0.05 ug/ml after 24 hrs by trypan blue exclusion assay (reference value: 97 to 98%); assay type: cell-based; conditions: HEp-2 cells, read-out: Survival
[4] = Cytotoxicity against human Hep2 cells assessed as cell survival fraction at 100 ug/ml after 24 hrs by trypan blue exclusion assay (reference value: 97 to 98%); assay type: cell-based; conditions: HEp-2 cells, read-out: Survival
[5] = tested on: Streptococcus alpha-hemolyticus; test: Antibacterial activity against Streptococcus alpha-hemolyticus assessed as growth inhibition after 18 to 22 hrs by broth microdilution method
[6] = Cytotoxicity against human Hep2 cells assessed as reduction of cell viability after 24 hrs by trypan blue exclusion assay; assay type: cell-based; conditions: HEp-2 cells
Summary of the method: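 Hep2 cells in DMEM with 10% FBS, penicillin-streptomycin, 5% CO₂, 37 °C. Cells at 1 × 10⁵/mL exposed 24 h to seven concentrations (0.005-100 µg/mL), DMSO ≤0.5% final; controls were medium alone, DMSO, and 1 mM sodium nitroprusside. Cells scraped, allowed 30 min recovery, mixed 1:1 with 0.4% trypan blue, counted by hemocytometer by two operators.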

Candida albicans = test: Anticandida activity against Candida albicans clinical isolate assessed as growth inhibition after 24 hrs by broth microdilution method; assay type: functional; summary of the method: as §2
Escherichia coli = test: Antibacterial activity against Escherichia coli assessed as growth inhibition after 18 to 22 hrs by broth microdilution method; assay type: functional
Summary of the method: (§3)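 Bacterial isolates subcultured for purity, identified conventionally. Broth microdilution per NCCLS in Mueller-Hinton II broth; plates with growth control (no compound) and medium-only control, incubated 18-22 h at 35 °C. MIC taken as lowest concentration giving complete growth inhibition by unaided eye.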

[7] = Cytotoxicity against human Hep2 cells assessed as cell survival fraction at 50 ug/ml after 24 hrs by trypan blue exclusion assay (reference value: 97 to 98%); assay type: cell-based; conditions: HEp-2 cells, read-out: Survival
Klebsiella oxytoca = test: Antibacterial activity against Klebsiella oxytoca assessed as growth inhibition after 18 to 22 hrs by broth microdilution method; assay type: functional; summary of the method: as §3
Staphylococcus warneri = test: Antibacterial activity against Staphylococcus warneri assessed as growth inhibition after 18 to 22 hrs by broth microdilution method; assay type: functional; summary of the method: as §3
[8] = Cytotoxicity against human Hep2 cells assessed as cell survival fraction at 5 ug/ml after 24 hrs by trypan blue exclusion assay (reference value: 97 to 98%); assay type: cell-based; conditions: HEp-2 cells, read-out: Survival
Proteus mirabilis = test: Antibacterial activity against Proteus mirabilis assessed as growth inhibition after 18 to 22 hrs by broth microdilution method; assay type: functional; summary of the method: as §3
Enterococcus faecalis = test: Antibacterial activity against […] assessed as growth inhibition after 18 to 22 hrs by broth microdilution method; assay type: functional; summary of the method: as §3
[9] = Cytotoxicity against human Hep2 cells assessed as cell survival fraction at 10 ug/ml after 24 hrs by trypan blue exclusion assay (reference value: 97 to 98%); assay type: cell-based; conditions: HEp-2 cells, read-out: Survival
Enterobacter sp. = test: Antibacterial activity against Enterobacter spp. assessed as growth inhibition after 18 to 22 hrs by broth microdilution method; assay type: functional; summary of the method: as §3
Nakaseomyces glabratus = test: Anticandida activity against Candida glabrata clinical isolate assessed as growth inhibition after 24 hrs by broth microdilution method; assay type: functional; summary of the method: as §2
Pichia kudriavzevii = test: Anticandida activity against Candida krusei clinical isolate assessed as growth inhibition after 24 hrs by broth microdilution method; assay type: functional; summary of the method: as §2
Staphylococcus aureus = test: Antibacterial activity against Staphylococcus aureus assessed as growth inhibition after 18 to 22 hrs by broth microdilution method; assay type: functional; summary of the method: as §3
[Candida] sake = Anticandida activity against Candida sake clinical isolate assessed as growth inhibition after 24 hrs by broth microdilution method; assay type: functional; conditions: Fermentozyma sake; summary of the method: as §2
Candida parapsilosis = test: Anticandida activity against Candida parapsilosis clinical isolate assessed as growth inhibition after 24 hrs by broth microdilution method; assay type: functional; conditions: Lodderomyces parapsilosis; summary of the method: as §2
[10] = Cytotoxicity against human Hep2 cells assessed as cell survival fraction at 0.005 ug/ml after 24 hrs by trypan blue exclusion assay (reference value: 97 to 98%); assay type: cell-based; conditions: HEp-2 cells, read-out: Survival
HEp-2 [11] = test: Cytotoxicity against human Hep2 cells assessed as mitochondrial swelling at 5 ug/ml after 24 hrs by transmission electron microscopic analysis; assay type: cell-based; conditions: hep-2, 24 h; summary of the method: as §1
HEp-2 [12] = test: Cytotoxicity against human Hep2 cells assessed as loss of cristae at 5 ug/ml after 24 hrs by transmission electron microscopic analysis; assay type: cell-based; conditions: hep-2, 24 h; summary of the method: as §1
HEp-2 [13] = test: Cytotoxicity against human Hep2 cells assessed as dilatation of endoplasmic reticulum at 100 ug/ml after 24 hrs by transmission electron microscopic analysis; assay type: cell-based; conditions: hep-2, 24 h; summary of the method: as §1
HEp-2 [14] = test: Cytotoxicity against human Hep2 cells assessed as induction of vacuolization in proximity of mitochondria at 5 ug/ml after 24 hrs by transmission electron microscopic analysis; assay type: cell-based; conditions: hep-2, 24 h; summary of the method: as §1
HEp-2 [15] = test: Cytotoxicity against human Hep2 cells assessed as cell survival at 100 ug/ml after 24 hrs by transmission electron microscopic analysis; assay type: cell-based; conditions: hep-2, 24 h; summary of the method: as §1
HEp-2 [16] = test: Cytotoxicity against human Hep2 cells assessed as appearance of finely granular cytoplasm at 5 ug/ml after 24 hrs by transmission electron microscopic analysis; assay type: cell-based; conditions: hep-2, 24 h; summary of the method: as §1

CCC/C(C)=N/Nc1nc(-c2ccc(C)cc2)cs1
Activity (HEp-2 [1]): Toxic | MIC (Candida tropicalis): 2 µg/mL (≈ 7.32 µM) | viability at 24 h, 0.5 ug/ml [2]: 91% | viability at 24 h, 0.05 ug/ml [3]: 94% | viability at 24 h, 100 ug/ml [4]: 62% | MIC [5]: > 256 µg/mL | CC50 at 24 h [6]: ≥ 100 µg/mL | MIC (Candida albicans): 0.5 µg/mL (≈ 1.83 µM) | MIC (Escherichia coli): > 256 µg/mL | viability at 24 h, 50 ug/ml [7]: 72.8% | MIC (Klebsiella oxytoca): > 256 µg/mL | MIC (Staphylococcus warneri): > 256 µg/mL | viability at 24 h, 5 ug/ml [8]: 93% | MIC (Proteus mirabilis): > 256 µg/mL | MIC (Enterococcus faecalis): > 256 µg/mL | viability at 24 h, 10 ug/ml [9]: 83.2% | MIC (Enterobacter sp.): > 256 µg/mL | MIC (Nakaseomyces glabratus): 0.5 µg/mL (≈ 1.83 µM) | MIC (Pichia kudriavzevii): 2 µg/mL (≈ 7.32 µM) | MIC (Staphylococcus aureus): > 256 µg/mL | MIC ([Candida] sake): 2 µg/mL (≈ 7.32 µM) | MIC (Candida parapsilosis): 2 µg/mL (≈ 7.32 µM) | viability at 24 h, 0.005 ug/ml [10]: 97%

CC/C(C)=N/Nc1nc(-c2ccc(OC)cc2)cs1
Activity (HEp-2 [11]): Toxic | MIC (Candida tropicalis): 2 µg/mL (≈ 7.26 µM) | viability at 24 h, 0.5 ug/ml [2]: 64% | viability at 24 h, 0.05 ug/ml [3]: 71% | viability at 24 h, 100 ug/ml [4]: 0% | MIC [5]: > 256 µg/mL | CC50 at 24 h [6]: 25 µg/mL (≈ 90.8 µM) | MIC (Candida albicans): 0.25 µg/mL (≈ 0.908 µM) | MIC (Escherichia coli): > 256 µg/mL | viability at 24 h, 50 ug/ml [7]: 0% | MIC (Klebsiella oxytoca): > 256 µg/mL | MIC (Staphylococcus warneri): > 256 µg/mL | viability at 24 h, 5 ug/ml [8]: 69% | MIC (Proteus mirabilis): > 256 µg/mL | MIC (Enterococcus faecalis): > 256 µg/mL | viability at 24 h, 10 ug/ml [9]: 64% | MIC (Enterobacter sp.): > 256 µg/mL | MIC (Nakaseomyces glabratus): 2 µg/mL (≈ 7.26 µM) | MIC (Pichia kudriavzevii): 2 µg/mL (≈ 7.26 µM) | MIC (Staphylococcus aureus): > 256 µg/mL | MIC ([Candida] sake): 2 µg/mL (≈ 7.26 µM) | Activity (HEp-2 [12]): Toxic | MIC (Candida parapsilosis): 2 µg/mL (≈ 7.26 µM) | viability at 24 h, 0.005 ug/ml [10]: 78% | Activity (HEp-2 [13]): Toxic

Clc1ccccc1C(c1ccccc1)(c1ccccc1)n1ccnc1 [CLOTRIMAZOLE]
MIC (Candida tropicalis): 2 µg/mL (≈ 5.8 µM) | Activity (HEp-2 [14]): Toxic | viability at 24 h, 0.5 ug/ml [2]: 93.4% | viability at 24 h, 0.05 ug/ml [3]: 93% | viability at 24 h, 100 ug/ml [4]: 0% | CC50 at 24 h [6]: 38 µg/mL (≈ 110 µM) | viability at 24 h, 50 ug/ml [7]: 0% | viability at 24 h, 5 ug/ml [8]: 92.5% | MIC (Nakaseomyces glabratus): 2 µg/mL (≈ 5.8 µM) | MIC ([Candida] sake): 4 µg/mL (≈ 11.6 µM) | Activity (HEp-2 [15]): Toxic | Activity (HEp-2 [16]): Toxic | viability at 24 h, 0.005 ug/ml [10]: 94.4%
